For orientation: IC50 means the point on the concentration scale where inhibition reaches its midpoint.

Structures are written as SMILES.

One series deals with L1210. As to the kind of experiment: Inhibitory activity was measured against murine L1210 leukemia cells. The conditions noted are these: Mus musculus. The series is classed as functional, cell-based. The essentials:
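Exponentially growing L1210 cells in RPMI were exposed to a range of concentrations for 72 h (37 °C, 5% CO2), with quadruplicate wells and medium-only controls. MTT (2.5 mg/mL in PBS) was added at 65 h, and formazan was dissolved in DMSO after 7 more h. IC50 is 50% growth inhibition versus untreated control; replicate CV <15%.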

Series [1] can be described thus: Half life period at 200 ug/mL concentration of prodrug in the presence of 0.1 ug/mL Beta-glucuronidase (Escherichia coli) in phosphate buffer. The conditions noted are these: in vitro.
The subject of the next series is Escherichia coli. As to the kind of experiment: Half life period at 200 ug/mL concentration of prodrug in the presence of 1 ug/mL Beta-glucuronidase (Escherichia coli) in phosphate buffer. The note with it: in vitro.

In the case of `COC(=O)[C@@H]1O[C@@H](Oc2ccccc2COC(=O)N[C@@H]2C[C@H](O[C@H]3C[C@](O)(C(C)=O)Cc4c(O)c5c(c(O)c43)C(=O)c3c(OC)cccc3C5=O)O[C@@H](C)[C@H]2O)[C@@H](OC(C)=O)[C@@H](OC(C)=O)[C@@H]1OC(C)=O`, the IC50 in the series with L1210 came out at 5.5 µM.

In the series with L1210, `COc1cccc2c1C(=O)c1c(O)c3c(c(O)c1C2=O)C[C@@](O)(C(=O)CO)C[C@@H]3O[C@H]1C[C@@H](NC(=O)OCc2cc(F)ccc2O[C@@H]2O[C@@H](C(=O)O)[C@@H](O)[C@H](O)[C@@H]2O)[C@H](O)[C@H](C)O1` registered a half-maximal inhibitory concentration (IC50) of 31 µM. Moreover, in series [1], the T1/2 is 30 min.

With `COc1cccc2c1C(=O)c1c(O)c3c(c(O)c1C2=O)C[C@@](O)(C(=O)CO)C[C@@H]3O[C@H]1C[C@@H](NC(=O)OCc2ccc(O[C@@H]3O[C@@H](C(=O)O)[C@@H](O)[C@H](O)[C@@H]3O)c([N+](=O)[O-])c2)[C@H](O)[C@H](C)O1`, in the series with L1210, the 50% inhibitory concentration (IC50) was determined as 2.21 µM. For the same compound, the T1/2 in series [1] is reported as 37 min.

Consider `COc1cccc2c1C(=O)c1c(O)c3c(c(O)c1C2=O)C[C@@](O)(C(=O)CO)C[C@@H]3O[C@H]1C[C@@H](NC(=O)OCc2cc(Cl)ccc2O[C@@H]2O[C@@H](C(=O)O)[C@@H](O)[C@H](O)[C@@H]2O)[C@H](O)[C@H](C)O1`, for which the values for the T1/2 (in the series with Escherichia coli; in series [1]) were 30 min and more than 240 min, respectively. In the series on L1210, this compound yielded a 50% inhibitory concentration (IC50) of 16.6 µM.

Consider `COc1cccc2c1C(=O)c1c(O)c3c(c(O)c1C2=O)C[C@@](O)(C(=O)CO)C[C@@H]3O[C@H]1C[C@@H](NC(=O)OCc2ccc(O[C@@H]3O[C@@H](C(=O)O)[C@@H](O)[C@H](O)[C@@H]3O)c(F)c2)[C@H](O)[C@H](C)O1`, for which, in the series on L1210, 8.8 µM corresponded to half-maximal inhibition (IC50). For the same compound, the T1/2 in series [1] is given as 26 min.

In the series with L1210, `COc1cccc2c1C(=O)c1c(O)c3c(c(O)c1C2=O)C[C@@](O)(C(C)=O)C[C@@H]3O[C@H]1C[C@H](N)[C@H](O)[C@H](C)O1` [DAUNORUBICIN] gave an IC50 of 0.03 µM.

With `COc1cccc2c1C(=O)c1c(O)c3c(c(O)c1C2=O)C[C@@](O)(C(C)=O)C[C@@H]3O[C@H]1C[C@@H](NC(=O)OCc2ccc(O[C@@H]3O[C@@H](C(=O)O)[C@@H](O)[C@H](O)[C@@H]3O)cc2)[C@H](O)[C@H](C)O1`, in the series on L1210, the half-inhibitory concentration (IC50) is more than 10 µM.

In the series with L1210, `COc1cccc2c1C(=O)c1c(O)c3c(c(O)c1C2=O)C[C@@](O)(C(=O)CO)C[C@@H]3O[C@H]1C[C@@H](NC(=O)OCc2cc([N+](=O)[O-])ccc2O[C@@H]2O[C@@H](C(=O)O)[C@@H](O)[C@H](O)[C@@H]2O)[C@H](O)[C@H](C)O1` gave an IC50 of 16.6 µM. In series [1], the T1/2 was 216 min.

Take `COc1cccc2c1C(=O)c1c(O)c3c(c(O)c1C2=O)C[C@@](O)(C(=O)CO)C[C@@H]3O[C@H]1C[C@@H](NC(=O)OCc2ccc(O[C@@H]3O[C@@H](C(=O)O)[C@@H](O)[C@H](O)[C@@H]3O)c(Cl)c2)[C@H](O)[C@H](C)O1`: the 50% inhibitory concentration (IC50) in the series on L1210 was determined as 17 µM. Moreover, in series [1], the T1/2 is reported as 55 min.

The values above are taken from ChEMBL document CHEMBL1131092, “Prodrugs of anthracyclines for use in antibody-directed enzyme prodrug therapy” (J Med Chem, 1998).
